Measurements reported in ChEMBL document CHEMBL5346953, “Dual Piperidine-Based Histamine H3 and Sigma-1 Receptor Ligands in the Treatment of Nociceptive and Neuropathic Pain” (J Med Chem, 2023).
The source made the active and inactive calls. The rule behind the calls is not given here.

Tests used:
Mus musculus [1] = experiment: Effect in loperamide-induced antinociception mouse assessed as increase in struggle response latency at ip administration; format: functional, organism-based
Mus musculus [2] = experiment: Antinociceptive activity in mouse assessed as effect on struggle response latency at 100 ug,ip administration; format: functional, organism-based; conditions: dose 100.0 µg
Mus musculus [3] = experiment: Antinociceptive activity in loperamide-induced mouse assessed as increase in struggle response latency struggle response latency at 100 ug,ip administration in presence of PRE-084; format: functional, organism-based; conditions: dose 100.0 µg
Mus musculus [4] = experiment: Antinociceptive activity in loperamide-induced mouse assessed as increase in struggle response latency struggle response latency at 100 ug,ip administration in presence of naloxone-methiodide; format: functional, organism-based; conditions: dose 100.0 µg
Histamine H3 receptor = Histamine H3 receptor (Homo sapiens, UniProt Q9Y5N1); experiment: Inhibition of recombinant human histamine H3 receptor stably expressed in HEK293 cells assessed as increase in cAMP accumulation in presence of forskolin incubated for 30 mins by TR-FRET LANCE assay; format: functional, cell-based
Histamine H3 receptor, sequence (Q9Y5N1 whole entry): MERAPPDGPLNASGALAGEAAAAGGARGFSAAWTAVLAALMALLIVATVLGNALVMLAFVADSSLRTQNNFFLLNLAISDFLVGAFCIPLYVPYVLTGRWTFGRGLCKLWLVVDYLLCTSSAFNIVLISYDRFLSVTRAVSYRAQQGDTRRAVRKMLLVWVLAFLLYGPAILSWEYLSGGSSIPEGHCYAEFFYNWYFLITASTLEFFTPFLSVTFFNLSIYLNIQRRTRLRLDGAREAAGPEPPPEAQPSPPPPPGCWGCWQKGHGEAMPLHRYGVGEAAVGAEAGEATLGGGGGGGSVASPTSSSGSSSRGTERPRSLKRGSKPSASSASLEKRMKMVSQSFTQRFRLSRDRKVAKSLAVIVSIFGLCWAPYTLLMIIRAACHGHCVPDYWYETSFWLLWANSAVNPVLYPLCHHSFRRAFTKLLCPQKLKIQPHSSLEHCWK

[5] = Neurotoxicity against mouse assessed as sedative effect at 15 mg/kg,ip observed after 30 mins of administration; format: toxicity, organism-based; conditions: in vivo, 0.5 h
Outline: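 Spontaneous locomotor activity was recorded in mice after i.p. dosing at 15 or 30 mg/kg, compared with vehicle, as a test of sedation. Analysis was one-way ANOVA. […]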

[6] = Neurotoxicity against mouse assessed as decrease in time spent on rod at 15 mg/kg,ip administration at 18 rpm by rotarod test; format: toxicity, organism-based; conditions: in vivo
Outline: (§1)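 Mice received 15 mg/kg i.p. or vehicle. Motor coordination was then measured as time on the rotarod, at 18 and 24 rpm, with a maximum of 60 s.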

[7] = Neurotoxicity against mouse assessed as decrease in time spent on rod at 15 mg/kg,ip administration at 24 rpm by rotarod test; format: toxicity, organism-based; conditions: in vivo; outline: as §1
[8] = Neurotoxicity against mouse assessed as impairment of motor coordination at 15 mg/kg,ip administration at 24 rpm by rotarod test; format: toxicity, organism-based; conditions: in vivo; outline: as §1
[9] = Neurotoxicity against mouse assessed as impairment of motor coordination at 15 mg/kg,ip administration at 18 rpm by rotarod test; format: toxicity, organism-based; conditions: in vivo; outline: as §1

IC50 (Histamine H3 receptor) | Compound | Activity (Mus musculus [1]) | Activity (Mus musculus [2]) | Activity (Mus musculus [3]) | Activity (Mus musculus [4]) | Activity [5] | Activity [6] | Activity [7] | Activity [8] | Activity [9]
– | Cc1cc(OCCN2CCOCC2)nn1-c1ccc2ccccc2c1 | Dose-Dependent Effect | inactive | inactive | inactive | – | – | – | – | –
83.7 nM | c1ccc(Nc2ccc(OCCCN3CCCCC3)cc2)cc1 | – | – | – | – | Toxic | Toxic | Toxic | – | –
83.4 nM | c1ccc(-c2ccc(OCCCN3CCCCCC3)cc2)cc1 | – | – | – | – | Toxic | – | – | Toxic | Toxic
